From article PMC3225805 (Chemistry & biology, 2011)
Where two headings read alike, the source gives them in different places.

Columns and labels:
Format in all cases: biochemical
[1] = target: T1, VLuc (Vibrio fischeri luciferase) (Aliivibrio fischeri, UniProt P19907); assay: luminescence inhibition, 1536-well CRC, FMN reductase-coupled; conditions: read-out: VLuc; 0.1 M sodium phosphate pH 7.0, 0.005% decanal, 0.1 mM NADH, 2 μM FMN, 0.1% BSA; partially purified enzyme
T1 sequence (P19907 1-354): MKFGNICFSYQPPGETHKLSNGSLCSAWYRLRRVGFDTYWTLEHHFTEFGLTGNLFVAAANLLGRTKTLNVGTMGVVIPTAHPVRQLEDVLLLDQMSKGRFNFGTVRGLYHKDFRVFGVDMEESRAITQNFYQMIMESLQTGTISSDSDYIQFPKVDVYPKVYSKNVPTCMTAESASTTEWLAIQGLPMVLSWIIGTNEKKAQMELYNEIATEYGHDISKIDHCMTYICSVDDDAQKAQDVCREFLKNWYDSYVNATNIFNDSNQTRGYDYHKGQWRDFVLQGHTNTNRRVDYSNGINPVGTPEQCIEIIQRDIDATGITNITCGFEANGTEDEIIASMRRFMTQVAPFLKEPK
T1 sequence (P19908 1-326 partner): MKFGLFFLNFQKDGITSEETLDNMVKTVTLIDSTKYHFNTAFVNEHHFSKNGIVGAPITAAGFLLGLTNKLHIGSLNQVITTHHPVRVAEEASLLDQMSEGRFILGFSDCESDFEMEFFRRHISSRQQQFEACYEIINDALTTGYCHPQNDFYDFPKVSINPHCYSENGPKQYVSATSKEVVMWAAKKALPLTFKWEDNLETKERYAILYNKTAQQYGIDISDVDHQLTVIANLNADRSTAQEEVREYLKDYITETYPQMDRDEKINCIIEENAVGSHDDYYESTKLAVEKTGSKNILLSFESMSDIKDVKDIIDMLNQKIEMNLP

[2] = target: T2, RLuc (Renilla reniformis luciferase) (Renilla reniformis, UniProt P27652); assay: luminescence inhibition, 1536-well CRC
T2 sequence (P27652 1-311): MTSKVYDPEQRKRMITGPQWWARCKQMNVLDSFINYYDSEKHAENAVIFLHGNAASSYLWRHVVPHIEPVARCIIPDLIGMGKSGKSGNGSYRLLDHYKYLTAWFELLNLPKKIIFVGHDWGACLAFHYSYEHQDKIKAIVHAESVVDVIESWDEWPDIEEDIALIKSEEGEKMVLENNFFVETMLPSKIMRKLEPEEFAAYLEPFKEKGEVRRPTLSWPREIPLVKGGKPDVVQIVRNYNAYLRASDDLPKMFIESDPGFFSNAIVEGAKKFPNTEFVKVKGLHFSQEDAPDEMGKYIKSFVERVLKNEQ
Procedure, shortened: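 Renilla reniformis luciferase in 1536-well format with 5 μM coelenterazine as substrate. Luminescence is measured over a test-compound concentration series. IC50 is taken from the fitted concentration-response curve and given as mean ±SD of at least 4 determinations.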

[3] = target: T3, LmLuc (Luciola mingrelica luciferase) (Luciola mingrelica, UniProt Q26304); assay: luminescence inhibition, 1536-well CRC
T3 sequence (Q26304 1-548): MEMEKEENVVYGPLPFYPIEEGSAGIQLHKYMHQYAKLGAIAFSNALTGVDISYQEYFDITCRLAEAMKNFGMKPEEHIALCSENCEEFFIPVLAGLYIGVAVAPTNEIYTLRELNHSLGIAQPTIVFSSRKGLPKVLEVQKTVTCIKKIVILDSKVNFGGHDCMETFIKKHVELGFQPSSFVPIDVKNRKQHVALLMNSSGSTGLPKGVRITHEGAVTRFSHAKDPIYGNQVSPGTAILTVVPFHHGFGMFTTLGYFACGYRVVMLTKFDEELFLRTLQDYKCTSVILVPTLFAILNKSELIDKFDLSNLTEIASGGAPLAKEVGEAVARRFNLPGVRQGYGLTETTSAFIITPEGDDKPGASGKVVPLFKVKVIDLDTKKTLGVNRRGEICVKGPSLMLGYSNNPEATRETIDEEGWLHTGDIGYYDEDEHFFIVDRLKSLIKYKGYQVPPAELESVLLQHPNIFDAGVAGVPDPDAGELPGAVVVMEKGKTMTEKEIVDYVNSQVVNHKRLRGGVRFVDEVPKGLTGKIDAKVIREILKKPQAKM
Procedure, shortened: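 Luciola mingrelica luciferase at 5 nM final in 1536-well format, run by the same protocol as the Photinus enzyme with 10 μM D-luciferin and 10 μM ATP. Luminescence is read over a test-compound titration. IC50 comes from curve fitting and is given as mean ±SD of at least 4 determinations.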

[4] = target: T2, RLuc (Renilla reniformis luciferase); assay: luminescence inhibition, 1536-well CRC; conditions: read-out: % inhibition at 57 μM (inactive)
[5] = target: T4, FLuc (Photinus pyralis luciferase) (Photinus pyralis, UniProt P08659); assay: luminescence inhibition, 1536-well CRC
T4 sequence (P08659 whole entry): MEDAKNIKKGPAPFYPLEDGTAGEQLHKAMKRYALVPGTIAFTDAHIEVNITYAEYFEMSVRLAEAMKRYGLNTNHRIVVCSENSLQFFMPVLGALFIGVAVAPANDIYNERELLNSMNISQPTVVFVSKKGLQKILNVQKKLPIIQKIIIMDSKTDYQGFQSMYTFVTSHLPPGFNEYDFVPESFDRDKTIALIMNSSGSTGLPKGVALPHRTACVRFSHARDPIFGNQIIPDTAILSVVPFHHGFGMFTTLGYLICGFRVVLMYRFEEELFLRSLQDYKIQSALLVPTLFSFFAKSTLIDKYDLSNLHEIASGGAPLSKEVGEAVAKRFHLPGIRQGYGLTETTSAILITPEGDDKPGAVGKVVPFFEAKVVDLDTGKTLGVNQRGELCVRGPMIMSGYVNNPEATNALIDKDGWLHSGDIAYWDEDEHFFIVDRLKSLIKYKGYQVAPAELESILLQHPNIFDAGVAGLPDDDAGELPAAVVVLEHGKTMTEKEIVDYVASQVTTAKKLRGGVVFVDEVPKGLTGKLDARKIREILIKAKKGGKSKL
Procedure, shortened: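 Purified wild-type Photinus pyralis luciferase in 1536-well format, with 10 μM D-luciferin and 10 μM ATP as substrates. Luminescence is read across a concentration titration of test compound. IC50 comes from the fitted concentration-response curve and is given as mean ±SD of at least 4 determinations.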

[6] = target: T3, LmLuc (Luciola mingrelica luciferase); assay: luminescence inhibition, 1536-well CRC; conditions: read-out: % inhibition at 57 μM (inactive)
[7] = target: T4, FLuc (Photinus pyralis luciferase); assay: luminescence inhibition, 1536-well CRC; conditions: read-out: % inhibition at 57 μM (inactive)
[8] = read-out: LmLuc, 10 μM D-luciferin and ATP, 5 nM enzyme
[9] = read-out: FLuc, 10 μM D-luciferin and ATP

| IC50 [1] [µM] | IC50 [3, 8] [µM] | IC50 [5, 9] [µM] | Compound | also measured |
| --- | --- | --- | --- | --- |
|  | 14.8 ± 2.8 | 18.6 ± 8.8 | benzofuran [compound 12] |  |
| 18 ± 8 | 5.3 ± 5.9 | 1.7 ± 1.6 | aspulvinone M-CR [compound 8] |  |

More lines, now with the values behind:

| Compound | IC50 [1] [µM] | IC50 [3, 8] [µM] | IC50 [5, 9] [µM] | also measured |
| --- | --- | --- | --- | --- |
| CC(C)(O)[C@H]1Cc2cc(/C=C3\OC(=O)C(c4ccc5c(c4)C[C@H](C(C)(C)O)O5)=C3O)ccc2O1 [compound 5, aspulvinone J-CR] | 6.5 ± 3.3 | 0.1 ± 0.03 |  | IC50 ([2]; read-out: RLuc, 5 μM coelenterazine): > 57 µM |
| O=C1O/C(=C\c2ccc(O)cc2)C(O)=C1c1ccc(O)cc1 [compound 1, aspulvinone E] | > 57 |  |  | IC50 [3]: 3.6 ± 1.1 µM; inhibition at 57 µM [4]: < 20%; IC50 [5]: 1.4 ± 1.6 µM |
| aspulvinone F [compound 2] |  | 2.5 ± 0.5 | 3.6 ± 1.5 | IC50 ([2]; read-out: Ultra, 5 μM coelenterazine): > 57 µM |
| aspulvinone I-CR [compound 4] | 12 ± 2.3 | 0.5 ± 0.2 | 0.72 ± 0.4 |  |
| COC(=O)[C@]1(Cc2ccc(O)c(CC3OC3(C)C)c2)OC(=O)C(O)=C1c1ccc(O)cc1 (stereo partly drawn) [compound 11, butyrolactone III] |  |  |  | inhibition at 57 µM [6]: < 20%; inhibition at 57 µM [4]: < 20%; inhibition at 57 µM [7]: < 20% |
| COC(=O)[C@@]1(Cc2ccc(O)c(CC=C(C)C)c2)OC(=O)C(O)=C1c1ccc(O)cc1 [compound 10, butyrolactone I] |  |  |  | inhibition at 57 µM [6]: < 20%; IC50 [2]: > 57 µM; inhibition at 57 µM [7]: < 20% |
